Converted amounts (≈) assume the structure as drawn. The source made the active and inactive calls. No cut-off for these calls is given here.

Data set [1] deals with MDA-MB-231. Description: Cytotoxicity against human ER negative MDA-MB-231 cells after 72 hrs by MTS assay. It counts as functional, cell-based. The conditions noted are these: MDA-MB-231, 72 h. Summed up:
(§1)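 Cell proliferation of MCF-7, MDA-MB-231, AsPC1 and Panc-1 measured by MTS assay; IC50 in μM.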
On the technique in general: Tetrazolium dyes change colour on reduction, which living cells bring about.

In a further data set the test system is MCF7. Description: Cytotoxicity against human ER positive MCF7 cells after 72 hrs by MTS assay. It counts as functional, cell-based. The conditions noted are these: MCF7, 72 h. A digest of the protocol: as §1
A further data set has as its system ASPC1. Nature of the data set: Cytotoxicity against human AsPC1 cells after 72 hrs by MTS assay. It counts as functional, cell-based. The settings on record: ASPC1, 72 h. A digest of the protocol: as §1
The subject of the next data set is PANC-1. Nature of the data set: Cytotoxicity against human PANC1 cells after 72 hrs by MTS assay. It counts as functional, cell-based. The conditions noted are these: PANC-1, 72 h. A digest of the protocol:
as §1

The nature of data set [2]: Solubility of the compound in water. It counts as physicochemical.
Data set [3] addresses Signal transducer and activator of transcription 3 (Homo sapiens) (UniProt P40763). Nature of the data set: Inhibition of STAT3 in human ER negative MDA-MB-231 cells assessed as reduction of phosphorylated STAT3 at Tyr-705 level at 1 to 10 uM after 24 hrs by Western blot analysis. The class given is cell-based. Summed up: (§2)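 MDA-MB-231 cells treated with a series of doses for 24 h; total STAT3 and Tyr-705-phosphorylated STAT3 detected by Western blot.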
For orientation: A western blot detects proteins with antibodies after separation by electrophoresis.

Data set [4] concerns MDA-MB-231. Description: Antitumor activity against human ER negative MDA-MB-231 cells xenografted in nude mouse assessed as inhibition of tumor growth at 75 mg/kg, po qd for 5 days. It counts as functional, organism-based. Set-up: dose 75 mg/kg. Summed up:
(§3)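 MDA-MB-231 xenografts in mice; tumor growth followed after intraperitoneal or oral dosing, doses as listed per line.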
A general note: In xenograft studies the graft and the host belong to different species.

Data set [5] deals with Signal transducer and activator of transcription 3 (Homo sapiens) (UniProt P40763). Description: Inhibition of STAT3 promoter activity in human ER negative MDA-MB-231 cells at 10 uM after 24 hrs by dual luciferase reporter assay. It counts as cell-based. Summed up: (§4)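 MDA-MB-231 cells pretreated 24 h at various concentrations, then transiently transfected with pSTAT3-Luc vector; STAT3 promoter activity by dual luciferase reporter assay, expressed relative to control.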
Chain of Signal transducer and activator of transcription 3 (Homo sapiens) (P40763 whole entry): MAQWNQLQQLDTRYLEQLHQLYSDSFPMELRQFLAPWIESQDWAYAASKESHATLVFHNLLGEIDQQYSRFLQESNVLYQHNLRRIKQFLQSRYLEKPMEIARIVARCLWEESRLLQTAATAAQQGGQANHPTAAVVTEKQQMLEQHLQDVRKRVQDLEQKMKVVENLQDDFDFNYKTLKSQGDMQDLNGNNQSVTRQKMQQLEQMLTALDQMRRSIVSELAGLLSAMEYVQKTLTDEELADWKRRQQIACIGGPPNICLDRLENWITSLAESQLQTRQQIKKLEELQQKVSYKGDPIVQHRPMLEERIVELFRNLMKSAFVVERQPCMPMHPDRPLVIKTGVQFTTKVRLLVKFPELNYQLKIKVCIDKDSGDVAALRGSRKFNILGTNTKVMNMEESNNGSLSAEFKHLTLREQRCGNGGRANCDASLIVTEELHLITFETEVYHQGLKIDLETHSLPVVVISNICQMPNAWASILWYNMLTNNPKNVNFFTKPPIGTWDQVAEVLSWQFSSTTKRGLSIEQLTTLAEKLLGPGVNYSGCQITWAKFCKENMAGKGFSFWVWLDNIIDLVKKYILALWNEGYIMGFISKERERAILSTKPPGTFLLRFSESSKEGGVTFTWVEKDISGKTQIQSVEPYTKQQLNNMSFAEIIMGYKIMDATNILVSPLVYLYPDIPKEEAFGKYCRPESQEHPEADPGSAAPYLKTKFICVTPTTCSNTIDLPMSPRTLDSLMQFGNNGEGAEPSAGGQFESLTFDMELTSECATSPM

For data set [6] the target is unchanged. Nature of the data set: Inhibition of STAT3 promoter activity in human ER negative MDA-MB-231 cells after 24 hrs by dual luciferase reporter assay. It counts as cell-based. A digest of the protocol: as §4
Data set [7] has as its system MDA-MB-231. Nature of the data set: Induction of apoptosis in human ER negative MDA-MB-231 cells assessed as cleavage of caspase-3 after 48 hrs. The class given is functional, cell-based.
The subject of data set [8] is MDA-MB-231. Description: Antiproliferative activity against human ER negative MDA-MB-231 cells at 1 to 10 uM after 48 hrs by light microscopic analysis. The class given is functional, cell-based. A digest of the protocol: (§5)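 MDA-MB-231 cells treated 48 h at 1, 5 and 10 μM; cell morphology, growth and apoptotic features examined under light microscopy.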
Data set [9] has as its system MDA-MB-231. Nature of the data set: Antitumor activity against human ER negative MDA-MB-231 cells xenografted in nude mouse assessed as inhibition of tumor growth at 12.5 mg/kg, ip qd for 5 days. The class given is functional, organism-based. Set-up: dose 12.5 mg/kg. A digest of the protocol:
as §3

The target in data set [10] is Signal transducer and activator of transcription 3 (Homo sapiens) (UniProt P40763). Description: Inhibition of STAT3 promoter activity in human ER negative MDA-MB-231 cells at 20 uM after 24 hrs by dual luciferase reporter assay. It counts as cell-based. Summed up: as §4
Data set [11] deals with MDA-MB-231. Description: Induction of morphological changes in human ER negative MDA-MB-231 cells at 1 to 10 uM after 48 hrs by light microscopic analysis. The class given is functional, cell-based. Summed up: as §5
Data set [12] addresses Signal transducer and activator of transcription 3 (Homo sapiens) (UniProt P40763). Description: Inhibition of STAT3 in human ER negative MDA-MB-231 cells assessed as reduction of total STAT3 level at 1 to 10 uM after 24 hrs by Western blot analysis. The class given is cell-based. A digest of the protocol: as §2
Data set [13] deals with MDA-MB-231. Description: Induction of apoptosis in human ER negative MDA-MB-231 cells at 1 to 10 uM after 48 hrs by light microscopic analysis. It counts as functional, cell-based. Summed up: as §5
Data set [14] relates to MDA-MB-231. Description: Antiproliferative activity against human ER negative MDA-MB-231 cells at 10 to 20 uM after 24 hrs by MTT assay. The class given is functional, cell-based. A digest of the protocol: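 MDA-MB-231 cells exposed 24 h; proliferation read by MTT assay.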
The test system of data set [15] is MDA-MB-231. Description: Induction of apoptosis in human ER negative MDA-MB-231 cells assessed as down regulation of cycline D1 at 1 to 10 uM after 48 hrs. It counts as functional, cell-based.
The subject of data set [16] is MDA-MB-231. Description: Induction of apoptosis in human ER negative MDA-MB-231 cells assessed as cleavage of caspase-3 at 1 to 10 uM after 48 hrs. It counts as functional, cell-based.
Data set [17] has as its system MDA-MB-231. Nature of the data set: Antitumor activity against human ER negative MDA-MB-231 cells xenografted in nude mouse assessed as inhibition of tumor growth at 7.5 mg/kg, ip qd for 5 days. Further details: dose 7.5 mg/kg. It counts as functional, organism-based. Summed up: as §3
For data set [18], the system named is MDA-MB-231. Nature of the data set: Antitumor activity against human ER negative MDA-MB-231 cells xenografted in nude mouse assessed as inhibition of tumor growth at 25 mg/kg, po qd for 5 days. The class given is functional, organism-based. Further details: dose 25 mg/kg. A digest of the protocol:
as §3

In data set [19] the test system is MDA-MB-231. Description: Induction of apoptosis in human ER negative MDA-MB-231 cells using annexin-V staining at 1 to 10 uM after 48 hrs by flow cytometry. The class given is functional, cell-based. Summed up:
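Apoptosis in MDA-MB-231 cells measured by annexin V staining with flow cytometry across a dose range.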

What is called IC50 is the point on the concentration scale where inhibition reaches its midpoint. For `O=C(Nc1ccc([N+](=O)[O-])cc1Cl)c1cc(Cl)ccc1OCCN1CCOCC1`, the IC50 in the data set with MDA-MB-231 [1] is 18 µM; in the data set with MCF7, 9.87 µM; in the data set with ASPC1 it was 72.2 µM; in the data set with PANC-1, > 10 µM.

In the case of `O=C(Nc1ccc([N+](=O)[O-])cc1Cl)c1cc(Cl)ccc1OC1CCNCC1` [listing 1 of 2 here], the IC50 in the data set with MDA-MB-231 [1] stood at 0.29 µM; in the data set with MCF7, 0.25 µM; with ASPC1, 2.76 µM; in the data set on PANC-1 it was 0.54 µM.

By solubility is commonly meant how much of the substance goes into solution per volume. As to `Cl.O=C(Nc1ccc([N+](=O)[O-])cc1Cl)c1cc(Cl)ccc1OC1CCNCC1`, in data set [2] (buffer), the solubility came to 248 µg/mL.

The term inhibition denotes how much of the control response was suppressed. In the case of `O=C(Nc1ccc([N+](=O)[O-])cc1Cl)c1cc(Cl)ccc1O` [NICLOSAMIDE], the inhibition entry in data set [3], in [5], in [10] and in data set [12] was “Active” each time. For the same molecule, the TGI entry in the data set on MDA-MB-231 [4] and with MDA-MB-231 [9] was “Active” each time. The IC50 with MDA-MB-231 [1] was found to be 0.79 µM; with MCF7 it was 1.06 µM; with ASPC1, 1.47 µM; in the data set on PANC-1, 1.73 µM. The outcome (in data set [6]; with MDA-MB-231 [8]; in the data set on MDA-MB-231 [11]; in the data set with MDA-MB-231 [13]; with MDA-MB-231 [14]) was Active. In the data set with MDA-MB-231 [7], the Activity result is “Dose-dependent effect”. Besides, in data set [2] (water, read-out: solubility), the solubility came to 0.23 µg/mL (≈ 0.703 µM).

`NCCCOc1ccc(Cl)cc1C(=O)Nc1ccc([N+](=O)[O-])cc1Cl`: the IC50 in the data set with MDA-MB-231 [1] came to 2.61 µM; in the data set with MCF7 it was 3.11 µM; in the data set on ASPC1, 4.2 µM; in the data set on PANC-1, 3.11 µM.

For `NCCCCOc1ccc(Cl)cc1C(=O)Nc1ccc([N+](=O)[O-])cc1Cl`, the IC50 with MDA-MB-231 [1] is 2.37 µM; in the data set with MCF7 it was 3.7 µM; in the data set on ASPC1 it was 7.4 µM; in the data set on PANC-1, > 10 µM.

Regarding `NCCOCCOc1ccc(Cl)cc1C(=O)Nc1ccc([N+](=O)[O-])cc1Cl`, the IC50 in the data set on MDA-MB-231 [1] is 5.3 µM; with MCF7, 9.37 µM; with ASPC1, > 10 µM; in the data set on PANC-1, > 10 µM.

Take `O=C(Nc1ccc([N+](=O)[O-])cc1Cl)c1cc(Cl)ccc1OCCN1CCCCC1`: the IC50 in the data set with MDA-MB-231 [1] and with MCF7 was > 10 µM each time.

As for `O=C(Nc1ccc([N+](=O)[O-])cc1Cl)c1cc(Cl)ccc1OCCF`, the IC50 in the data set with MDA-MB-231 [1] and in the data set on MCF7 was > 10 µM throughout.

Take `NCCOc1ccc(Cl)cc1C(=O)Nc1ccc([N+](=O)[O-])cc1Cl`: the result (in the data set with MDA-MB-231 [15]; with MDA-MB-231 [16]; in [6]; in the data set with MDA-MB-231 [8]; in the data set with MDA-MB-231 [19]; in the data set on MDA-MB-231 [11]) was Active. Moreover, the result with MDA-MB-231 [13] and with MDA-MB-231 [14] was Active. For the same molecule, the inhibition entry in [3] and in data set [12] was “Active” in each case. In addition, the TGI result with MDA-MB-231 [17] and in the data set on MDA-MB-231 [18] was “Active” each time. Besides, the IC50 came out at 1.64 µM in the data set on MDA-MB-231 [1], 0.91 µM in the data set on MCF7, 1.9 µM with ASPC1 and 1.08 µM in the data set on PANC-1. Also, the inhibition in [5] is 32%; in data set [6], “Dose-dependent effect”; in [10], 62%. Also, the Activity entry in the data set with MDA-MB-231 [7] was “Dose-dependent effect”.

Consider `CN1CCN(CCOc2ccc(Cl)cc2C(=O)Nc2ccc([N+](=O)[O-])cc2Cl)CC1`, for which the IC50 in the data set with MDA-MB-231 [1] and in the data set on MCF7 was > 10 µM each time.

Take `CN(C)CCOc1ccc(Cl)cc1C(=O)Nc1ccc([N+](=O)[O-])cc1Cl`: the IC50 in the data set on MDA-MB-231 [1] and in the data set with MCF7 was > 10 µM throughout.

`CN1CCC(Oc2ccc(Cl)cc2C(=O)Nc2ccc([N+](=O)[O-])cc2Cl)CC1`: the IC50 in the data set on MDA-MB-231 [1] was 2.69 µM; in the data set on MCF7, 4.11 µM; in the data set on ASPC1, 3.51 µM; with PANC-1 it was > 10 µM.

As to `CS(=O)(=O)Nc1ccc(NC(=O)c2cc(Cl)ccc2OC2CCNCC2)c(Cl)c1`, the IC50 with MDA-MB-231 [1] and with MCF7 was > 10 µM each time.

For the molecule `NCCCCCOc1ccc(Cl)cc1C(=O)Nc1ccc([N+](=O)[O-])cc1Cl`, the IC50 with MDA-MB-231 [1] is 3.1 µM; in the data set on MCF7 it was 3.49 µM; in the data set with ASPC1 it was 2.08 µM; in the data set with PANC-1 it was 4.67 µM.

With `O=C(Nc1ccc([N+](=O)[O-])cc1Cl)c1cc(Cl)ccc1OCCN1CCNCC1`, the results for the IC50 with MDA-MB-231 [1] and in the data set on MCF7 were 8.7 µM and 12.4 µM, respectively.

For `CC(=O)Nc1ccc(NC(=O)c2cc(Cl)ccc2OC2CCNCC2)c(Cl)c1`, the IC50 in the data set with MDA-MB-231 [1] was 5.87 µM; in the data set with MCF7, > 10 µM.

For the molecule `O=C(Nc1ccc([N+](=O)[O-])cc1Cl)c1cc(Cl)ccc1OC1CCNCC1` [listing 2 of 2 here], the result with MDA-MB-231 [8], in the data set on MDA-MB-231 [11] and with MDA-MB-231 [13] was Active.

(Values after ChEMBL document CHEMBL2321699, “Discovery of O-Alkylamino Tethered Niclosamide Derivatives as Potent and Orally Bioavailable Anticancer Agents” (ACS Med Chem Lett, 2013).)
